Here are results for six compounds from article PMC7785655 (Toxicology, 2020).

A short description of series [1]: Drug recovery from 2D cultures or LAMPS chip effluent. The class given is in vitro ADME, human. The following applies: human; for recovery: primary human hepatocytes, 2D cultures or LAMPS chips. The procedure, abridged: (§1)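 Hepatocytes were seeded from thaw at 2.75×10^6 cells/mL into fibronectin/collagen I-coated chips or 96-well plates, then overlaid with THP-1, EA.hy926 and LX-2 cells. Drugs in 0.1% DMSO vehicle were added on day 0. Chips were perfused at 15 μL/hour, and 2D media were exchanged daily for up to 10 days. Drugs in effluent or medium were quantified by LC-MS/MS and expressed as % of starting concentration. Values are mean±SEM, n=3–9.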

Series [2] relates to primary human hepatocytes. The following applies: cited from earlier work.
Series [3] deals with primary human hepatocytes. The series can be described thus: Drug recovery from 2D cultures or LAMPS chip effluent. The class given is in vitro ADME. The following applies: primary human hepatocytes; effect most pronounced for these drugs. In outline: as §1
Assay in series [4]: as above
The class given is in vitro ADME. Particulars: human, iCell hepatocytes. The procedure, abridged:
as §1

Series [5] deals with primary human hepatocytes. The series can be described thus: Drug effects on viability and function in 2D monolayer cultures. The class given is cell-based. The following applies: day 10; 2D cultures with primary hepatocytes; Tolcapone 88 μM, Trovafloxacin 150 μM, LPS 1 μg/mL.
Series [6] has as its system primary human hepatocytes. The series can be described thus: Drug effects on viability and function. Particulars: both laboratories. The class given is cell-based.
Where [7] appears, read: Tolcapone 88 μM, 5 days, vs No Treatment.
Setting [8] is: 2D monolayer-cultured primary human hepatocytes.

SMILES strings stand for the structures. Read-outs that look alike come from different tables or passages of the source.

For `Cn1c(=O)c2c(ncn2C)n(C)c1=O` [Caffeine], the recovery in series [1] is approximately 100%. Moreover, the “effect on LDH levels” value in series [2] (Caffeine 600 μM, previous study in Laboratory 2, different donor hepatocytes, ref Vernetti et al. 2016) was “reduced”. For the same compound, in series [2], the effect on albumin result was “without significant effect” and the effect on urea entry is reported as “without significant effect”.

With `CCc1ccc(CCOc2ccc(CC3SC(=O)NC3=O)cc2)nc1` (centres unmarked) [Pioglitazone], the “recovery in LAMPS chips compared with 2D monolayer cultures” value in series [3] was “lower recovery than 2D monolayer cultures”. Further, the recovery in series [4] was 10 to 40%; in series [4] (LAMPS chips and 2D monolayer), approximately 100%.

`CN(CCOc1ccc(CC2SC(=O)NC2=O)cc1)c1ccccn1` (centres unmarked) [Rosiglitazone]: the recovery in series [4] is 10 to 40%; in series [4] (LAMPS chips and 2D monolayer) it was approximately 100%.

`Cc1ccc(C(=O)c2cc(O)c(O)c([N+](=O)[O-])c2)cc1` [Tolcapone]: in series [5], the cell viability result was “pronounced effects”. Also, the recovery in series [4] is 10 to 40%. This compound also registered a recovery in series [4] (LAMPS chips and 2D monolayer) of approximately 100%. In addition, in series [6] (setting [7]), the albumin production entry is recorded as “statistically significant decrease” and the urea production entry is “statistically significant decrease”.

On to `Cc1c(C)c2c(c(C)c1O)CCC(C)(COc1ccc(CC3SC(=O)NC3=O)cc1)O2` (centres unmarked) [Troglitazone], for which, in series [1] (setting [8]), the recovery at 28 µM was more than 10% and the recovery at 1 day, 28 µM is less than 1%. In addition, the “recovery in LAMPS chips compared with 2D monolayer cultures” value in series [3] is “lower recovery than 2D monolayer cultures”. Moreover, the recovery in series [4] lay within 10 to 40%. Besides, in series [4] (LAMPS chips and 2D monolayer), the recovery is approximately 100%.

Consider `N[C@@H]1[C@H]2CN(c3nc4c(cc3F)c(=O)c(C(=O)O)cn4-c3ccc(F)cc3F)C[C@@H]12` [Trovafloxacin], for which, in series [1], the recovery is approximately 100%. Besides, the cell viability result in series [5] is on record as “pronounced effects”. For the same compound, in series [6] (Trovafloxacin 150 μM), the “effect on LDH” value was “significant effects” and the effect on albumin result was “significant effects”.
